The subject of series [1] is human red blood cells. Kind of series: Hemolytic. Type of series: cell-based. The settings on record: Erythrocyte, 1 h, read-out: IC50, Human RBC's. The gist of the method: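 Blood from a healthy donor was collected in EDTA. RBCs were pelleted at 14,000 rpm for 5 min, and 200 µL of pellet was resuspended in 9.8 mL PBS, pH 7.2. 100 µL suspension plus 100 µL test solution (200–1 µg/mL) were incubated 1 h at 35 °C, then spun at 10,000 rpm for 10 min. Supernatant haemoglobin was read at 540 nm. Triton X-100 and PBS defined 100% and 0% hemolysis.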

Series [2] has as its system ESBL-producing E. coli. Kind of series: MIC by serial dilution, ESBL E. coli. Type of series: cell-based. As to conditions: Escherichia coli, read-out: Minimum inhibitory concentration (MIC), E. coli. The gist of the method:
(§1)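 MIC was set by serial dilution of test compound, with three replicates per concentration. Strains were clinical E. coli, K. pneumoniae and P. aeruginosa isolates, identified biochemically and confirmed as ESBL producers by double disc synergy test (ceftazidime and cefotaxime discs 20 mm from amoxicillin/clavulanate on Mueller Hinton agar, 37 °C, 18–20 h).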

Series [3] can be described thus: Brine shrimp lethality. As to conditions: Artemia salina (brine shrimp), in vivo. The gist of the method: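 Artemia salina eggs were hatched for 24 h in aerated, lit salt water (27 g table salt per 3 L). Ten nauplii went into each tube with test compound at 1–200 µg/mL in 300 µL total. After 24 h, survivors were counted under a magnifier and percent mortality calculated. IC50 came from Finney analysis.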

Series [4] concerns ESBL-producing strains (E. coli, K. pneumoniae, and P. aeruginosa). In words: MIC, summary across ESBL-producing strains. Type of series: cell-based. The gist of the method:
as §1

Series [5] deals with ESBL-producing P. aeruginosa. In words: MIC by serial dilution, ESBL P. aeruginosa. Type of series: cell-based. The settings on record: Pseudomonas aeruginosa, read-out: Minimum inhibitory concentration (MIC), P. aeruginosa. The gist of the method:
(§2)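 Bacterial isolates were confirmed ESBL-positive by double disc synergy test. For that test, a 0.5 McFarland suspension was swabbed onto Mueller Hinton agar, and ceftazidime and cefotaxime (30 μg) discs were placed 20 mm from an amoxicillin/clavulanate (30 μg) disc. Plates were incubated at 37 °C for 18-20 h, and an enhanced zone indicated ESBL. Test compounds were dissolved in appropriate solvents, and MIC was determined by serial dilution, three replicates per concentration.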

Series [6] concerns ESBL-producing K. pneumoniae. Kind of series: MIC by serial dilution, ESBL K. pneumoniae. Type of series: cell-based. The settings on record: Klebsiella pneumoniae, read-out: Minimum inhibitory concentration (MIC), K. pneumoniae. The gist of the method: as §2
Series [7] is described as follows: Solubility in DMSO. Type of series: physicochemical.
Series [8] has as its system tuberculosis. As to conditions: cited from earlier work.

Converted amounts (≈) assume the structure as drawn.

As for `COc1cc(C=Nc2ccc([N+](=O)[O-])cc2)ccc1O` [SB-1, 2-Methoxy-4-((4-nitrophenylimino)methyl)phenol], in series [1], the 50% inhibitory concentration (IC50) – broadly, the point on the concentration scale where inhibition reaches its midpoint – is > 200 µg/mL. For the same compound, the MIC in series [2], in series [4], in series [5] and in series [6] was 125 µg/mL (≈ 459 µM) throughout. Besides, in series [3], the IC50 at 24 h worked out at 50.5 µg/mL (≈ 185 µM). Besides, in series [7], the “Solubility in DMSO” value is recorded as “Soluble in DMSO”.

As to `COc1cc(C=Nc2ccccc2Br)ccc1O` [SB-2, 4-((2-Bromophenylimino)methyl)-2-methoxyphenol], the MIC in series [2], in series [4], in series [5] and in series [6] was 250 µg/mL (≈ 817 µM) throughout. The “Solubility in DMSO” value in series [7] was “Soluble in DMSO”.

In the case of `COc1cc(C=Nc2ccc(C)cc2Cl)ccc1O` [SB-3, 4-((2-Chloro-4-methylphenylimino)methyl)-2-methoxyphenol], the IC50 in series [1] is > 200 µg/mL. The MIC in series [2], in series [4], in series [5] and in series [6] was 125 µg/mL (≈ 453 µM) in each case. The “Solubility in DMSO” value in series [7] is “Soluble in DMSO”.

For the compound `COc1cc(C=Nc2cccc(O)c2)ccc1O` [SB-4, 4-((3-Hydroxyphenylimino)methyl)-2-methoxyphenol], the MIC in series [2], in series [4], in series [5] and in series [6] was 125 µg/mL (≈ 514 µM) throughout. In addition, the “Solubility in DMSO” value in series [7] is recorded as “Soluble in DMSO”.

With `COc1cc(C=Nc2ccc(Cl)cc2Cl)ccc1O` [SB-5, 4-((2,4-Dichlorophenylimino)methyl)-2-methoxyphenol], the IC50 in series [1] is > 200 µg/mL. For the same compound, the MIC in series [2], in series [4], in series [5] and in series [6] was 125 µg/mL (≈ 422 µM) each time. The compound further showed a half-inhibitory concentration (IC50) at 24 h in series [3] of 45.7 µg/mL (≈ 154 µM). In addition, in series [7], the “Solubility in DMSO” value is “Soluble in DMSO”.

For the compound `[H]/N=C(/N)N[C@H]1[C@H](O)[C@@H](O)[C@H](O[C@@H]2O[C@@H](C)[C@](O)(C=O)[C@H]2O[C@@H]2O[C@@H](CO)[C@H](O)[C@@H](O)[C@@H]2NC)[C@@H](N/C(N)=N\[H])[C@@H]1O` [streptomycin], the “MIC, antituberculosis activity” value in series [8] was 10.7 µM (≈ 6.22 µg/mL).

Values taken from publication PMC11564564 (Scientific Reports, 2024).
